Columns and labels:
[1] = Plasma pharmacokinetics of total flavanones; type: in vivo, human; details: fruit or juice
How it was run: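 Randomised cross-over in twenty volunteers on a flavonoid-avoidance diet, given single orange juice (300 g) or fruit portions. Drinking withheld 1·5 h and eating 4 h. Heparinised blood taken at 15, 30, 45 min and 1–48 h, centrifuged, and ascorbate added (final 1 mM). Plasma (pH 5·0) hydrolysed with β-glucuronidase and sulfatase for 2 h at 37°C. Total naringenin and hesperetin measured by C18 SPE and reversed-phase HPLC.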

[2] = type: in vivo, human; details: orange juice, n 129, linear model
How it was run: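 Extended cohort of 129 subjects given a single 300 g orange juice dose. Urine collected as 24 h fractions: the day before, then for 48 h after, into bottles holding 1 g ascorbic acid. Volumes recorded. Urine (pH 5·0) hydrolysed with β-glucuronidase (10 000 units) and sulfatase (1000 units) for 2 h at 37°C, with galangin as internal standard. Measured by C18 SPE and HPLC, expressed as % of flavanone dose.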

[3] = cited from earlier work
[4] = cited from earlier work; remark: listed apart in the source

| time of major peak in plasma profile [1] | decrease in urinary excretion between the ages of 20 and 80 years [2] | Compound | time to peak plasma concentration [3] | mean urinary yield [4] |
| --- | --- | --- | --- | --- |
| about 6 h | 4% | COc1ccc([C@@H]2CC(=O)c3c(O)cc(O)cc3O2)cc1O [hesperetin] | – | – |
| about 6 h | – | O=C1C[C@@H](c2ccc(O)cc2)Oc2cc(O)cc(O)c21 [naringenin] | – | – |
| – | – | C[C@@H]1O[C@@H](OC[C@H]2O[C@@H](Oc3c(-c4ccc(O)c(O)c4)oc4cc(O)cc(O)c4c3=O)[C@H](O)[C@@H](O)[C@@H]2O)[C@H](O)[C@H](O)[C@H]1O [rutin, quercetin rutinoside] | about 6 h | – |
| – | – | C[C@@H]1O[C@@H](O[C@H]2[C@H](Oc3cc(O)c4c(c3)O[C@H](c3ccc(O)cc3)CC4=O)O[C@H](CO)[C@@H](O)[C@@H]2O)[C@H](O)[C@H](O)[C@H]1O [naringin] | about 6 h | > 8% |
| – | – | OC[C@H]1O[C@@H](Oc2cc3c(O)cc(O)cc3[o+]c2-c2ccc(O)cc2)[C@H](O)[C@@H](O)[C@@H]1O [pelargondin-3-glucoside] | about 1 h | – |
| – | – | COc1ccc([C@@H]2CC(=O)c3c(O)cc(O[C@@H]4O[C@H](CO[C@@H]5O[C@@H](C)[C@H](O)[C@@H](O)[C@H]5O)[C@@H](O)[C@H](O)[C@H]4O)cc3O2)cc1O [hesperidin, 7-O-rutinoside of hesperetin] | about 6 h | > 8% |

From article PMC3508427 (The British journal of nutrition, 2009)
